Laboratory results: ChEMBL document CHEMBL1141776, “Gymnoascolides A-C: aromatic butenolides from an Australian isolate of the soil ascomycete Gymnoascus reessii” (2005)
The source made the active and inactive calls. No cut-off for these calls is given here.

How the values were obtained:
Parastagonospora nodorum = test: Antifungal activity against Septoria nodorum after 48 hrs by agar-based microtiter plate assay; assay type: functional
Procedure, shortened: (§1)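 Agar-based microtiter plate assay: spores (20 000 sp/well) applied to potato dextrose agar in wells containing serial 2-fold dilutions of test compound. Plates incubated at 24 °C; fungal growth assessed qualitatively at 48 h.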

Candida albicans [1] = test: Antifungal activity against Candida albicans after 48 hrs by agar-based microtiter plate assay; assay type: functional; procedure, shortened: as §1
NS1 = test: Cytotoxicity against mouse NS1 cells; assay type: functional, cell-based
[2] = test system: Haemonchus contortus (nematode); test: Nematicidal activity against Haemonchus contortus
Candida albicans [3] = test: Antifungal activity against Candida albicans up to […] after 48 hrs by agar-based microtiter plate assay; assay type: functional, organism-based; procedure, shortened: as §1
Bacillus subtilis = test: Antibacterial activity against Bacillus subtilis; assay type: functional, organism-based

| SMILES | LD99 (Parastagonospora nodorum) | LD99 (Candida albicans [1]) | Activity (NS1) | Activity [2] | Activity (Candida albicans [3]) | Activity (Bacillus subtilis) |
| --- | --- | --- | --- | --- | --- | --- |
| C[C@@H]1[C@H](O)[C@@H](C)/C=C/C=C/C=C/C=C/C=C/C=C/C=C/[C@H](O[C@@H]2O[C@H](C)[C@@H](O)[C@H](N)[C@@H]2O)C[C@@H]2O[C@](O)(C[C@@H](O)C[C@@H](O)[C@H](O)CC[C@@H](O)C[C@@H](O)CC(=O)O[C@H]1C)C[C@H](O)[C@H]2C(=O)O [AMPHOTERICIN B] | 0.0031 mg/mL | 0.0031 mg/mL |  |  |  |  |
| CN(CC[C@H](N)CC(=O)N[C@@H]1C=C[C@@H](n2ccc(N)nc2=O)O[C@H]1C(=O)O)C(=N)N.Cl [BLASTICIDIN S HCL] | 0.0016 mg/mL | 0.00039 mg/mL |  |  |  |  |
| CCCC[C@H]1C(=O)O[C@H](C)[C@H](NC(=O)c2cccc(NC=O)c2O)C(=O)O[C@@H](C)[C@@H]1OC(=O)CC(C)C [ANTIMYCIN A3] | 0.0002 mg/mL | 0.05 mg/mL |  |  |  |  |
| O=C1OCC(Cc2ccccc2)=C1c1ccccc1 [GYMNOASCOLIDE A] | 0.013 mg/mL |  | inactive | inactive | inactive | inactive |
| C[C@@H]1C[C@H]2O[C@@H]2/C=C\C=C\C(=O)Cc2c(Cl)c(O)cc(O)c2C(=O)O1 [RADICICOL] | 0.012 mg/mL | 0.012 mg/mL |  |  |  |  |
| C[C@@H]1C[C@@H]([C@H](O)CC2CC(=O)NC(=O)C2)C(=O)[C@@H](C)C1 [CYCLOHEXIMIDE] | 0.0063 mg/mL |  |  |  | inactive |  |
| CO[C@H]1OC(=O)C(c2ccccc2)=C1C(O)c1ccccc1 (stereo partly specified) |  |  | inactive | inactive |  | inactive |
| CO[C@@H]1OC(=O)C(c2ccccc2)=C1C(O)c1ccccc1 (stereo partly specified) |  |  | inactive | inactive |  | inactive |
